Test system: U2OS
Assay: Multiplex assay against U2OS
Format: toxicity, cell-based
Conditions: human
Method in brief: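 On a CQ1 microscope at 37°C and 5% CO2, live cells were imaged after compound addition. They had been stained at seeding with Hoechst33342, BioTracker Green Microtubule Cytoskeleton Dye, MitoTracker Red and Annexin V Alexa Fluor 680. CellPathfinder machine-learning gating assigned cells to Hoechst high-intensity objects or normal cells, normal cells to healthy, pyknosed or fragmented nuclei, and pyknosed cells to mitotic or apoptotic. Tubulin, mitochondrial-mass and membrane-permeability phenotypes are per cents of healthy-nucleus cells.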

[1] = 12 h, 1 µM, compound concentration 1 uM, replicate 1
[2] = 12 h, 1 µM, compound concentration 1 uM, replicate 2
[3] = 12 h, 10 µM, compound concentration 10 uM, replicate 1
[4] = 12 h, 10 µM, compound concentration 10 uM, replicate 2
[5] = 24 h, 1 µM, compound concentration 1 uM, replicate 1
[6] = 24 h, 1 µM, compound concentration 1 uM, replicate 2
[7] = 24 h, 10 µM, compound concentration 10 uM, replicate 1
[8] = 24 h, 10 µM, compound concentration 10 uM, replicate 2
[9] = 48 h, 1 µM, compound concentration 1 uM, replicate 1
[10] = 48 h, 1 µM, compound concentration 1 uM, replicate 2
[11] = 48 h, 10 µM, compound concentration 10 uM, replicate 1
[12] = 48 h, 10 µM, compound concentration 10 uM, replicate 2

Compound: N#Cc1c(Oc2cccc(OS(=O)(=O)CCCC(F)(F)F)c2)cccc1C(F)(F)F
- Population Apoptotic (%) [1]: 77%
- Population Fragmented Nuclei (%) [1]: 27%
- Population Healthy Nuclei (%) [1]: 61%
- Population Hoechst High Intensity Objects (%) [1]: 3%
- Population Membrane Permeable-Phenotype (%) [1]: 4%
- Population Mitochondria Different-Phenotype (%) [1]: 2%
- Population Mitotic Cells (%) [1]: 22%
- Population Normal (%) [1]: 96%
- Population Pyknosed Nuclei (%) [1]: 10%
- Population Tubulin-Different-Phenotype (%) [1]: 0%
- Total Cell Count [1]: 220
- Population Apoptotic (%) [2]: 81%
- Population Fragmented Nuclei (%) [2]: 12%
- Population Healthy Nuclei (%) [2]: 76%
- Population Hoechst High Intensity Objects (%) [2]: 0%
- Population Membrane Permeable-Phenotype (%) [2]: 7%
- Population Mitochondria Different-Phenotype (%) [2]: 7%
- Population Mitotic Cells (%) [2]: 18%
- Population Normal (%) [2]: 99%
- Population Tubulin-Different-Phenotype (%) [2]: 8%
- Total Cell Count [2]: 109
- Population Apoptotic (%) [3]: 78%
- Population Fragmented Nuclei (%) [3]: 27%
- Population Healthy Nuclei (%) [3]: 63%
- Population Hoechst High Intensity Objects (%) [3]: 3%
- Population Membrane Permeable-Phenotype (%) [3]: 11%
- Population Mitochondria Different-Phenotype (%) [3]: 8%
- Population Mitotic Cells (%) [3]: 21%
- Population Normal (%) [3]: 96%
- Population Pyknosed Nuclei (%) [3]: 8%
- Population Tubulin-Different-Phenotype (%) [3]: 7%
- Total Cell Count [3]: 222
- Population Apoptotic (%) [4]: 90%
- Population Fragmented Nuclei (%) [4]: 14%
- Population Healthy Nuclei (%) [4]: 75%
- Population Hoechst High Intensity Objects (%) [4]: 0%
- Population Membrane Permeable-Phenotype (%) [4]: 21%
- Population Mitochondria Different-Phenotype (%) [4]: 4%
- Population Mitotic Cells (%) [4]: 9%
- Population Normal (%) [4]: 99%
- Population Pyknosed Nuclei (%) [4]: 9%
- Total Cell Count [4]: 112
- Population Apoptotic (%) [5]: 75%
- Population Fragmented Nuclei (%) [5]: 25%
- Population Healthy Nuclei (%) [5]: 61%
- Population Hoechst High Intensity Objects (%) [5]: 2%
- Population Membrane Permeable-Phenotype (%) [5]: 4%
- Population Mitochondria Different-Phenotype (%) [5]: 2%
- Population Mitotic Cells (%) [5]: 24%
- Population Normal (%) [5]: 97%
- Population Pyknosed Nuclei (%) [5]: 12%
- Population Tubulin-Different-Phenotype (%) [5]: 3%
- Total Cell Count [5]: 263
- Population Apoptotic (%) [6]: 90%
- Population Fragmented Nuclei (%) [6]: 12%
- Population Healthy Nuclei (%) [6]: 79%
- Population Hoechst High Intensity Objects (%) [6]: 1%
- Population Membrane Permeable-Phenotype (%) [6]: 11%
- Population Mitochondria Different-Phenotype (%) [6]: 3%
- Population Mitotic Cells (%) [6]: 10%
- Population Normal (%) [6]: 98%
- Population Pyknosed Nuclei (%) [6]: 7%
- Population Tubulin-Different-Phenotype (%) [6]: 7%
- Total Cell Count [6]: 130
- Population Apoptotic (%) [7]: 66%
- Population Fragmented Nuclei (%) [7]: 26%
- Population Healthy Nuclei (%) [7]: 66%
- Population Hoechst High Intensity Objects (%) [7]: 6%
- Population Membrane Permeable-Phenotype (%) [7]: 10%
- Population Mitochondria Different-Phenotype (%) [7]: 8%
- Population Mitotic Cells (%) [7]: 33%
- Population Normal (%) [7]: 93%
- Population Pyknosed Nuclei (%) [7]: 7%
- Population Tubulin-Different-Phenotype (%) [7]: 5%
- Total Cell Count [7]: 252
- Population Fragmented Nuclei (%) [8]: 9%
- Population Healthy Nuclei (%) [8]: 83%
- Population Hoechst High Intensity Objects (%) [8]: 3%
- Population Membrane Permeable-Phenotype (%) [8]: 11%
- Population Mitochondria Different-Phenotype (%) [8]: 0%
- Population Normal (%) [8]: 96%
- Population Tubulin-Different-Phenotype (%) [8]: 7%
- Total Cell Count [8]: 130
- Population Apoptotic (%) [9]: 87%
- Population Fragmented Nuclei (%) [9]: 17%
- Population Healthy Nuclei (%) [9]: 70%
- Population Hoechst High Intensity Objects (%) [9]: 3%
- Population Membrane Permeable-Phenotype (%) [9]: 4%
- Population Mitochondria Different-Phenotype (%) [9]: 0%
- Population Mitotic Cells (%) [9]: 12%
- Population Normal (%) [9]: 96%
- Population Pyknosed Nuclei (%) [9]: 11%
- Population Tubulin-Different-Phenotype (%) [9]: 3%
- Total Cell Count [9]: 361
- Population Apoptotic (%) [10]: 100%
- Population Fragmented Nuclei (%) [10]: 16%
- Population Healthy Nuclei (%) [10]: 73%
- Population Hoechst High Intensity Objects (%) [10]: 2%
- Population Membrane Permeable-Phenotype (%) [10]: 9%
- Population Mitochondria Different-Phenotype (%) [10]: 4%
- Population Mitotic Cells (%) [10]: 0%
- Population Normal (%) [10]: 97%
- Population Pyknosed Nuclei (%) [10]: 9%
- Population Tubulin-Different-Phenotype (%) [10]: 7%
- Total Cell Count [10]: 195
- Population Apoptotic (%) [11]: 91%
- Population Fragmented Nuclei (%) [11]: 23%
- Population Healthy Nuclei (%) [11]: 64%
- Population Hoechst High Intensity Objects (%) [11]: 4%
- Population Membrane Permeable-Phenotype (%) [11]: 10%
- Population Mitochondria Different-Phenotype (%) [11]: 6%
- Population Mitotic Cells (%) [11]: 8%
- Population Normal (%) [11]: 95%
- Population Pyknosed Nuclei (%) [11]: 11%
- Population Tubulin-Different-Phenotype (%) [11]: 6%
- Total Cell Count [11]: 328
- Population Apoptotic (%) [12]: 100%
- Population Fragmented Nuclei (%) [12]: 11%
- Population Healthy Nuclei (%) [12]: 77%
- Population Hoechst High Intensity Objects (%) [12]: 3%
- Population Membrane Permeable-Phenotype (%) [12]: 13%
- Population Mitochondria Different-Phenotype (%) [12]: 4%
- Population Mitotic Cells (%) [12]: 0%
- Population Normal (%) [12]: 96%
- Population Pyknosed Nuclei (%) [12]: 10%
- Population Tubulin-Different-Phenotype (%) [12]: 7%
- Total Cell Count [12]: 184
